ChEMBL document CHEMBL2331506, “Design, synthesis, antiviral and cytostatic evaluation of novel isoxazolidine nucleotide analogues with a carbamoyl linker” (Bioorg Med Chem, 2013)
Calls of active or inactive are those of the source. How the calls were made is not given here.

What was measured:
K562 = experiment: Cytotoxicity against human K562 cells; format: functional, cell-based
HeLa [1] = experiment: Cytostatic activity against human HeLa cells assessed as inhibition of cell proliferation after 72 hrs by Coulter counter analysis; format: functional, cell-based
In short: (§1)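 Each well received (5–7.5) × 10^4 tumor cells plus compound. L1210 cells grew 48 h and CEM and HeLa cells grew 72 h, at 37 °C in humidified CO2. Cells were then counted electronically, and IC50 was taken as the concentration inhibiting proliferation by 50%.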

CCRF-CEM = experiment: Cytostatic activity against human CEM cells assessed as inhibition of cell proliferation after 72 hrs by Coulter counter analysis; format: functional, cell-based; in short: as §1
L1210 = experiment: Cytostatic activity against mouse L1210 cells assessed as inhibition of cell proliferation after 48 hrs by Coulter counter analysis; format: functional, cell-based; details: L1210, 48 h; in short: as §1
MDCK = experiment: Cytotoxicity against dog MDCK cells assessed as alteration of cell morphology up to 100 uM by microscopic analysis; format: cell-based, Canis lupus familiaris
In short: (§2)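 Uninfected host-cell cultures were exposed to compound and examined by microscopy. Cytotoxicity was expressed as the minimum cytotoxic concentration (MCC) causing a microscopically detectable alteration of normal cell morphology.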

[2] = Cytotoxicity against cat CRFK cells assessed as alteration of cell morphology up to 100 uM by microscopic analysis; format: cell-based, Felis catus; in short: as §2
Vero = experiment: Cytotoxicity against african green monkey Vero cells assessed as alteration of cell morphology up to 100 uM by microscopic analysis; format: cell-based; details: chlorocebus sabaeus; in short: as §2
HeLa [3] = experiment: Cytotoxicity against human HeLa cells assessed as alteration of cell morphology up to 100 uM by microscopic analysis; format: cell-based; in short: as §2
HEL = experiment: Cytotoxicity against human HEL cells assessed as alteration of cell morphology up to 100 uM by microscopic analysis; format: cell-based; in short: as §2
[4] = test system: Human immunodeficiency virus 2; experiment: Antiviral activity against Human immunodeficiency virus 2 ROD infected in human CEM cells assessed as reduction of virus-induced giant cell formation at 250 uM after 4 to 5 days; format: functional, organism-based; details: CCRF-CEM
In short: (§3)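 CEM cells at 3 × 10^5 cells/mL were infected with HIV at 100 CCID50 per mL in the presence of compound dilutions. They were held 4–5 days at 37 °C in humidified CO2. Syncytium (giant cell) formation was scored microscopically, and EC50 was taken as the concentration inhibiting giant cell formation by 50%.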

[5] = test system: Human immunodeficiency virus 1; experiment: Antiviral activity against Human immunodeficiency virus 1 3B infected in human CEM cells assessed as reduction of virus-induced giant cell formation at 250 uM after 4 to 5 days; format: functional, organism-based; details: CCRF-CEM; in short: as §3
Feline coronavirus = experiment: Antiviral activity against Feline coronavirus infected in cat CRFK cells assessed as reduction of virus-induced cytopathogenicity at 250 uM; format: functional, organism-based
Felid alphaherpesvirus 1 = experiment: Antiviral activity against Feline herpes virus infected in cat CRFK cells assessed as reduction of virus-induced cytopathogenicity at 250 uM; format: functional, organism-based
Influenza B virus = experiment: Antiviral activity against Influenza B virus infected in dog MDCK cells assessed as reduction of virus-induced cytopathogenicity at 250 uM; format: functional, organism-based
In short: (§4)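 Confluent cell monolayers were infected with 100 CCID50 of virus while exposed to varying compound concentrations. Cytopathicity was scored once it was complete in untreated infected controls. EC50 was taken as the concentration that reduced virus-induced cytopathogenicity by 50%.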

Influenza A virus [6] = experiment: Antiviral activity against Influenza A virus H3N2 infected in dog MDCK cells assessed as reduction of virus-induced cytopathogenicity at 250 uM; format: functional, organism-based; in short: as §4
Influenza A virus [7] = experiment: Antiviral activity against Influenza A virus H1N1 infected in dog MDCK cells assessed as reduction of virus-induced cytopathogenicity at 250 uM; format: functional, organism-based; in short: as §4
Punta Toro virus = experiment: Antiviral activity against Punta Toro virus infected in african green monkey Vero cells assessed as reduction of virus-induced cytopathogenicity at 250 uM; format: functional, organism-based
In short: (§5)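 Confluent monolayers (HEL fibroblasts, Vero, or HeLa cells as listed) were infected with 100 CCID50 of virus in the presence of varying compound concentrations. Virus-induced cytopathicity or plaque formation was scored once cytopathicity was complete in untreated infected controls. EC50 was taken as the concentration reducing cytopathogenicity or plaque formation by 50%.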

Sindbis virus = experiment: Antiviral activity against Sindbis virus infected in african green monkey Vero cells assessed as reduction of virus-induced cytopathogenicity at 250 uM; format: functional, organism-based; in short: as §5
Coxsackievirus B4 = experiment: Antiviral activity against Coxsackievirus B4 infected in african green monkey Vero cells assessed as reduction of virus-induced cytopathogenicity at 250 uM; format: functional, organism-based; in short: as §5
[8] = test system: Mammalian orthoreovirus 1; experiment: Antiviral activity against Reovirus 1 infected in african green monkey Vero cells assessed as reduction of virus-induced cytopathogenicity at 250 uM; format: functional, organism-based; in short: as §5
Human respirovirus 3 = experiment: Antiviral activity against Parainfluenza virus 3 infected in african green monkey Vero cells assessed as reduction of virus-induced cytopathogenicity at 250 uM; format: functional, organism-based; in short: as §5
[9] = test system: Respiratory syncytial virus; experiment: Antiviral activity against Respiratory syncytial virus long infected in human HeLa cells assessed as reduction of virus-induced cytopathogenicity at 250 uM; format: functional, organism-based; in short: as §5
[10] = test system: Vesicular stomatitis virus; experiment: Antiviral activity against Vesicular stomatitis virus infected in human HeLa cells assessed as reduction of virus-induced cytopathogenicity at 250 uM; format: functional, organism-based; in short: as §4
Human alphaherpesvirus 1 [11] = experiment: Antiviral activity against thymidine kinase-deficient, ACV-resistant Herpes simplex virus 1 KOS infected in human HEL cells assessed as reduction of virus-induced cytopathogenicity at 250 uM; format: functional, organism-based; in short: as §4
[12] = test system: Vesicular stomatitis virus; experiment: Antiviral activity against Vesicular stomatitis virus infected in human HEL cells assessed as reduction of virus-induced cytopathogenicity at 250 uM; format: functional, organism-based; in short: as §4
Human alphaherpesvirus 2 = experiment: Antiviral activity against Herpes simplex virus 2 G infected in human HEL cells assessed as reduction of virus-induced cytopathogenicity at 250 uM; format: functional, organism-based; details: strain G; in short: as §5
Human alphaherpesvirus 1 [13] = experiment: Antiviral activity against Herpes simplex virus 1 KOS infected in human HEL cells assessed as reduction of virus-induced cytopathogenicity at 250 uM; format: functional, organism-based; in short: as §5
HeLa [14] = experiment: Cytotoxicity against human HeLa cells; format: functional, cell-based

| SMILES | IC50 (HeLa [1]) [µM] | IC50 (CCRF-CEM) [µM] | IC50 (L1210) [µM] | Activity (MDCK) | Activity [2] | Activity (Vero) | Activity (HeLa [3]) | Activity (HEL) | inhibition [4] | inhibition [5] | inhibition (Feline coronavirus) | inhibition (Felid alphaherpesvirus 1) | inhibition (Influenza B virus) | inhibition (Influenza A virus [6]) | inhibition (Influenza A virus [7]) | inhibition (Punta Toro virus) | inhibition (Sindbis virus) | inhibition (Coxsackievirus B4) | inhibition [8] | inhibition (Human respirovirus 3) | also measured |
| --- | --- | --- | --- | --- | --- | --- | --- | --- | --- | --- | --- | --- | --- | --- | --- | --- | --- | --- | --- | --- | --- |
| CCOP(=O)(OCC)C1CC(c2ccc3ccccc3c2)ON1C (stereo unspecified) | – | – | – | – | – | – | – | – | – | – | – | – | – | – | – | – | – | – | – | – | IC50 (K562): 90 µM |
| CCOP(=O)(OCC)[C@@H]1C[C@H](C(=O)Nc2ccc(C(C)=O)cc2)ON1C (racemic) | 211 | 227 | 150 | Non-toxic | Non-toxic | Non-toxic | Non-toxic | Non-toxic | inactive | inactive | inactive | inactive | inactive | inactive | inactive | inactive | inactive | inactive | inactive | inactive | inhibition [9]: inactive; inhibition [10]: inactive; inhibition (Human alphaherpesvirus 1 [11]): inactive; inhibition [12]: inactive; inhibition (Human alphaherpesvirus 2): inactive; inhibition (Human alphaherpesvirus 1 [13]): inactive |
| CCOP(=O)(OCC)[C@H]1C[C@H](C(=O)Nc2ccc(C(C)=O)cc2)ON1C (mixture of isomers) | > 250 | > 250 | > 250 | Non-toxic | Non-toxic | Non-toxic | Non-toxic | Non-toxic | inactive | inactive | inactive | inactive | inactive | inactive | inactive | inactive | inactive | inactive | inactive | inactive | inhibition [9]: inactive; inhibition [10]: inactive; inhibition (Human alphaherpesvirus 1 [11]): inactive; inhibition [12]: inactive; inhibition (Human alphaherpesvirus 2): inactive; inhibition (Human alphaherpesvirus 1 [13]): inactive |
| CCOP(=O)(OCC)C1CC(c2cccc3ccccc23)ON1C (stereo unspecified) | – | – | – | – | – | – | – | – | – | – | – | – | – | – | – | – | – | – | – | – | IC50 (HeLa [14]): 50 µM |
| CCOP(=O)(OCC)[C@@H]1C[C@H](C(=O)Nc2ccccc2F)ON1C (racemic) | 177 | 145 | 130 | Non-toxic | Non-toxic | Non-toxic | Non-toxic | Non-toxic | inactive | inactive | inactive | inactive | inactive | inactive | inactive | inactive | inactive | inactive | inactive | inactive | inhibition [9]: inactive; inhibition [10]: inactive; inhibition (Human alphaherpesvirus 1 [11]): inactive; inhibition [12]: inactive; inhibition (Human alphaherpesvirus 2): inactive; inhibition (Human alphaherpesvirus 1 [13]): inactive |
| CCOP(=O)(OCC)[C@H]1C[C@H](C(=O)Nc2ccccc2F)ON1C (mixture of isomers) | ≥ 250 | > 250 | > 250 | Non-toxic | Non-toxic | Non-toxic | Non-toxic | Non-toxic | inactive | inactive | inactive | inactive | inactive | inactive | inactive | inactive | inactive | inactive | inactive | inactive | inhibition [9]: inactive; inhibition [10]: inactive; inhibition (Human alphaherpesvirus 1 [11]): inactive; inhibition [12]: inactive; inhibition (Human alphaherpesvirus 2): inactive; inhibition (Human alphaherpesvirus 1 [13]): inactive |
